Hck Nef HTS – human Hck-Nef kinase inhibition; AID 463187; hit rate 0.68% among 220,000; Recombinant Hck-YEEI plus Nef, Z-Lyte FRET kinase assay; inhibition, % at 20 µM;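 active = Hck-Nef kinase inhibition above about 50%, limit read from the data; inactive = inhibition below that limit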
Target sequence (P08631 whole entry, looked up): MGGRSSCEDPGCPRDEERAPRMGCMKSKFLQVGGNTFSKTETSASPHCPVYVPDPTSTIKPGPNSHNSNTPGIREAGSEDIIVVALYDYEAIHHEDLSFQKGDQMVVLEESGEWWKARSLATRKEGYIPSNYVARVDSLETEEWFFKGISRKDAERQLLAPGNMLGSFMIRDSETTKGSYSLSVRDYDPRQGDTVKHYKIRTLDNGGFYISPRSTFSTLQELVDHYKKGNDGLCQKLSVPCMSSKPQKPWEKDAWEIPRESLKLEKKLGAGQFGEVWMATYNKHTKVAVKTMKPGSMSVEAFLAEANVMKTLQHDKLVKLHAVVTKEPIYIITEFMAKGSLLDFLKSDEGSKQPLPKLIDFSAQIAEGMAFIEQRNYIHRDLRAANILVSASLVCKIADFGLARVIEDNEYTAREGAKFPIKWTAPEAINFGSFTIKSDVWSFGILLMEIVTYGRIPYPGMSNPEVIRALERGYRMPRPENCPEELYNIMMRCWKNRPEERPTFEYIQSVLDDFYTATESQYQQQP
Runt-SMMHC FRET – blocks binding of human RUNX1 Runt domain to CBFb-SMMHC | Q01196+Q13951 | Cerulean-Runt/Venus-CBFb-SMMHC FRET ratio 530/480, 1 h | inhibition, % at 20 µM | hit rate 0.74% among 220,000 | AID 1434;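 active = mean inhibition across duplicate retests at 20 µM reaching about 50%, limit read from the data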;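 note: inhibitors lower the FRET ratio by blocking Runt binding to CBFb-SMMHC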
RanGTP-Impb inh – disruptors of Ran-importin-beta complex formation – biochemical, FRET, CFP-Ran, YFP-importin-beta, homogeneous, primary screen; AID 2216; hit rate 1.1% among 300,000; cell-free CFP-Ran/YFP-importin-beta FRET ratio; inhibition, % (concentration not given with the values);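 active = more than half of the replicate wells show a fall in the fluorescence ratio signal beyond about 16%, limit read from the data, passing the limit was not always enough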
Runt-CBFb FRET – Runt domain-CBFb interaction inhibition | hit rate 0.46% among 220,000 | inhibition, % at 20 µM | Cerulean-Runt/Venus-CBFb FRET ratio 530/480, 1 h | Q01196+Q13951;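 active = inhibition over about 50% at 20 µM in the single-dose screen, limit read from the data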
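Assay system: Cerulean-Runt domain / Medium: Tris 50 mM pH 7.5, KCl, K2SO4, 0.01% BSA / Timing: protein complex preformed 1 h, compound exposure 1 h, room temperature, dark / Measured by: FRET, excitation 422 nm, emission at 530 and 480 nm / Evaluation: loss of energy transfer signal / Control set: 5 µM unlabeled CBFb as full-inhibition high control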
YIC counter – counter-screen YIC FRET for RanGTP-importin-beta inhibitors | Purified YIC probe, intramolecular FRET ratio YFP/CFP | IC50, µM | hit rate 40% among 1,000 | shares compounds with RanGTP-Impb inh;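 active = fitted half-maximal inhibitory concentration no more than tenfold above the top dose tested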
Hits are given with their value; – = inactive; ? = inconclusive; · = not tested or not shown. In the library only some 1.8% were active in any assay of this set; here they are far more common.

SMILES | Hck Nef HTS | Runt-SMMHC FRET | RanGTP-Impb inh | Runt-CBFb FRET | YIC counter
COCCNC(=O)CN(C(=O)Cn1nnc2ccccc21)c1cccc(C)c1C | – | – | – | – | ·
C=CCn1c(O)c(N=NC(=S)Nc2ccccc2F)c2cc(S(=O)(=O)N3CCOCC3)ccc21 | – | – | 18 | – | –
Cc1cc(NC(=O)c2ccc(C#N)cc2)on1 | – | – | – | – | ·
CCN1CCc2nc(NC(=O)CC(c3ccccc3)c3ccccc3)sc2C1 | – | 60 | 31 | – | 16
Cc1cccc(CC(=O)Nc2sc(C(C)C)cc2C(=O)N2CCOCC2)c1 | · | · | – | · | ·
CC(C)Oc1ccc(S(=O)(=O)N2CCOCC2)cc1NC(=O)Cc1c(F)cccc1Cl | · | · | – | · | ·
COc1ccc(NC(=O)/C(C#N)=C\c2ccc(N3CCOCC3)o2)cc1 | – | – | 18 | – | 47
CCOCCCn1c(=N)c(C(=O)NCc2ccc3c(c2)OCO3)cc2c(=O)n3cccc(C)c3nc21 | – | 163 | 29 | 60 | 18
O=C(Oc1ccc2c(c1)O/C(=C\c1ccncc1)C2=O)c1cccs1 | – | – | – | – | ·
COc1cccc(C(=O)Nc2nnc(-c3ccccc3)s2)c1 | · | · | – | · | ·
COc1ccc2c(c1)C(c1ccc(C)o1)=NNC(c1cccnc1)=N2 | – | – | 21 | – | –
CCOC(=O)c1cc2c(=O)n3cccc(C)c3nc2n(Cc2cccnc2)c1=N | – | · | · | · | ·
CCOc1ccc(OCc2ccc(C(=O)N(CC)CC)cc2)cc1 | – | – | 21.1 | – | –
CCOC(=O)CSc1nc2ccccc2c(=O)n1Cc1ccco1 | – | – | – | – | ·
CC(=O)c1c(N2CCN(C)CC2)nc(=S)n(-c2cc(C)ccc2C)c1C | – | 74 | 34 | – | –
COc1cc(Br)cc(C2C3=C(CCCC3=O)N(c3ccc(F)cc3)C3=C2C(=O)CCC3)c1O | – | – | – | – | ·
CC1=NC(Nc2nc(C)c3ccccc3n2)=NC(C)(C)C1 | – | – | 30 | – | –
COC(=O)C1=CN(c2ccc(OC)cc2)C=C(C(=O)OC)C1c1cccc(F)c1 | · | · | 17.5 | · | 7.51
Cn1cnc(S(=O)(=O)N2CCN(c3ccc(Cl)cc3)CC2)c1 | · | · | 18 | · | –
Cc1ccc(S(=O)(=O)c2c(N)n(Cc3ccco3)c3nc4ccccc4nc23)cc1 | – | · | ? | – | ·
CN(C)C(=O)CNC(=O)CN1C(=O)NC2(CCCc3sccc32)C1=O (configuration not stated) | · | · | – | · | ·
CCOC(=O)c1c(C)nc2c(C)cccn12 | – | – | – | – | ·
Cc1cc(C)n(CC(=O)NC2CCCCC2C)c(=O)c1C#N (configuration not stated) | · | · | – | · | ·
CCOc1ccc2ncc(C(=O)c3ccc(OC)cc3)c(N3CCN(CC)CC3)c2c1 | – | – | – | – | ·
O=C(c1ccccc1)c1cc2ccccc2oc1=O | · | · | – | · | ·
SMILES | Hck Nef HTS | Runt-SMMHC FRET | RanGTP-Impb inh | Runt-CBFb FRET | YIC counter
COc1ccc(S(=O)(=O)N(C)C2(C)CCS(=O)(=O)C2)cc1OC (configuration not stated) | · | · | – | · | ·
Cc1cc(NC(=O)c2c(F)c(F)c(F)c(F)c2F)no1 | – | – | 23 | – | –
O=C1CCc2cc(S(=O)(=O)NC3CCCCC3)cc3c2N1CC3 | · | · | – | · | ·
Cc1c(O)c(CN2CCCC2)cc2c3c(c(=O)oc12)CCC3 | – | – | – | – | ·
Cc1ccc(CNC(=O)c2cccnc2)cc1 | · | · | 21 | · | –
Fc1ccc(-c2cc(C(F)(F)F)n3ncnc3n2)cc1 | – | – | – | – | ·
N=c1c(S(=O)(=O)c2ccc(Br)cc2)cc2c(=O)n3ccccc3nc2n1C1CCCCC1 | · | · | 22 | · | –
C/C(=N\NC(=S)NCc1ccccc1)c1cccc(Br)c1 | – | – | 46 | – | –
COc1ccccc1N1CCN(C(=O)/C=C/c2ccc(C)cc2)CC1 | – | – | 19.6 | – | –
COc1ccc(C(=O)/C=C(\C)NCc2ccc3c(c2)OCO3)cc1 | – | – | 23.6 | – | –
CCOCCCNC(=S)NCCCNc1nc2cc3c(cc2cc1C#N)OCO3 | – | 129 | 56 | – | 13
O=C(Nc1nc2ccc(S(=O)(=O)N3CCCCC3)cc2s1)c1ccncc1 | – | – | – | – | ·
Cc1ccc(S(=O)(=O)NCCN(CCNS(=O)(=O)c2ccc(C)cc2)S(C)(=O)=O)cc1 | – | – | 21 | – | –
